# Rce1 inhib: inhibitors of yeast Ras-converting enzyme. yeast membranes, quenched prenylated peptide cleavage fluorescence. calls only. hit rate 0.27% among 290,000;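 active = fall in fluorescence gain of 50% or more versus controls, with final raw signal at or below 3038400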
# Yeast superoxide: lowers age-related superoxide in aged yeast cells | AID 2690 | superoxide response (% of plate mean), % at 10 µM | hit rate 0.18% among 330,000 | S. cerevisiae aged cells, superoxide DHE fluorescence; active compounds read low;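 active = superoxide response under a set limit, about three screen SD below normal, cut at about 65% in these data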;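 also: yeast aged for seven days with compound at 30 °C before DHE staining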
# MIN6 prolif-1: inducers of beta-cell replication in MIN6 cells; MIN6 cells proliferation, ATPlite luminescence, 48 h; cells starved in 0.2% serum; 100% = growth in 10% serum; proliferation, % at 10 µM; hit rate 0.29% among 330,000;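 active = compounds whose signal lies at least 3.5 SD above the mean of all wells on their plate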
# PG9 binder: small molecules binding HIV-1 gp120 antibody PG9 | TR-FRET gp120-PG9 antibody binding | inhibition, % at 6.7 µM | hit rate 0.43% among 360,000 | AID 624416; in the data active = inhibition above about 8.5%
# Rev-erbA mod: modulators of human Rev-erb alpha DNA binding; Rev-erbα–FITC-DNA binding, fluorescence polarization, 90 min; hit rate 0.79% among 370,000; P20393; activity, % at 10 µM;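 active = activity above about 14%, limit read from the data; passing the limit was not always enough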
# Target sequence (P20393 whole entry, looked up): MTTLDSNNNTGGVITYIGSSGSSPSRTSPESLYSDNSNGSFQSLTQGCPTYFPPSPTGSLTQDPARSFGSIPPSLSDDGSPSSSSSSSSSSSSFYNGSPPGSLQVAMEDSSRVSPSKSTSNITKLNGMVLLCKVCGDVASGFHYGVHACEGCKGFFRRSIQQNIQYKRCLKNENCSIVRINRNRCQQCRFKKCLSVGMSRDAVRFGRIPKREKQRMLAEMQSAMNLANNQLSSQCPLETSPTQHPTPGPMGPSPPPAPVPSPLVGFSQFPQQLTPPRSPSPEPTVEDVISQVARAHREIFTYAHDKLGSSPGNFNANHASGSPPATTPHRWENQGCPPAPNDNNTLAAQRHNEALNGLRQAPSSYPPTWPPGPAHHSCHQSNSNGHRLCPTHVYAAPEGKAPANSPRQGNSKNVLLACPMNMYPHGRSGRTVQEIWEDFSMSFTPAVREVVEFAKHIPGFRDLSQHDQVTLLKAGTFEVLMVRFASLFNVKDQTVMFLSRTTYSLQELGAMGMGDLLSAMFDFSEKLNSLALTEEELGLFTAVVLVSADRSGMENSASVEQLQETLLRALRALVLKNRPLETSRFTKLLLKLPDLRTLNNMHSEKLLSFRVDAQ
# UCH37 DUB inh: human UCH37 deubiquitinating enzyme inhibition; Q9Y5K5; purified proteasome/UCH37, Ub-AMC cleavage fluorescence; inhibition, % (no concentration beside the values); hit rate 0.33% among 330,000;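 active = mean inhibition over replicate wells above about 20%, limit read from the data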
#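 assay system = human UCH37 enzyme supplied as purified proteasome complex | amount = proteasome at 0.15 nM in the dispensed enzyme solution | schedule = 30 min compound-proteasome preincubation then 25 min substrate reaction, room temperature | measured by = fluorescence, ex 355 nm, em 460 nm | benchmarks = no-proteasome wells (full inhibition) and compound-free wells (no inhibition)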
# MIN6 prolif-2: confirmation of inducers of beta-cell replication in MIN6 cells. shares compounds with MIN6 prolif-1. MIN6 beta-cell proliferation, ATPlite luminescence, 48 h; cells kept in 0.2% serum; scaled between 0.2% and 10% serum. proliferation increase, % at 50 µM. 920 tested, under 10 active. AID 463095;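 active = proliferation increase above 40% at any of the four tested concentrations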
# Superoxide pick: confirmation of caloric restriction mimetics inhibiting yeast age-related superoxide | shares compounds with Yeast superoxide | AID 434994 | superoxide response (% of plate), % at 10 µM | S. cerevisiae aging, superoxide DHE fluorescence; active compounds read low | hit rate 1% among 850;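 active = superoxide signal below 65% of the plate average of sample wells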;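 also: cells aged with compound for 7 days at 30 degrees C before staining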
# DHE fluor count: compound alters DHE oxidation or fluorescence in yeast | shares compounds with Yeast superoxide | S. cerevisiae BY4741, flow cytometry; active compounds read low | fluorescence response, % at 10 µM | 850 tested, under 10 active | AID 435000;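 active = fluorescence response below 15%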;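 also: lower means stronger quenching of DHE signal or ROS scavenging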
# A number is an active result; i = inactive; nt = no result shown. This is a sample that favours compounds with a hit; in the whole collection about 1.9% have one here.
SMILES,Rce1 inhib,Yeast superoxide,MIN6 prolif-1,PG9 binder,Rev-erbA mod,UCH37 DUB inh,MIN6 prolif-2,others
O=c1[nH]c(O)c(C=Nc2ccc(F)c(Cl)c2)c(=O)[nH]1,i,60.1,i,i,i,i,nt,Superoxide pick=i;DHE fluor count=i
Cc1ccc(-n2c(-c3cccs3)nc3ccccc3c2=O)cc1,i,i,9.3,i,i,nt,i,
CCC1(OC(=O)c2ccccc2)CC(C)N(C)CC1C (stereo not given),i,i,7.0,i,i,i,i,
COc1ccc2c(c1)/C(=C/c1cnc[nH]1)C(=O)N2,i,i,18.5,i,i,i,i,
CC12CCC(C(Br)C1=O)C2(C)C (stereo not given),nt,nt,nt,nt,i,nt,nt,
CC(=NCCN1CCOCC1)c1c(O)n(-c2ccccc2C)c(=O)[nH]c1=O,i,i,12.1,i,i,i,i,
CNC(=O)O/N=C/c1nn(C(=O)C(C)(C)C)cc1Br,nt,i,5.1,i,i,nt,i,
C[C@]12CCC3C(CC[C@H]4CC(=O)CC[C@]34C)C1CCC2=O (stereo not given in full),nt,i,i,i,i,i,nt,
C[C@]12CCC3C(CC[C@H]4C[C@H](O)CC[C@]34C)C1CCC2=O (stereo not given in full),nt,56.8,i,i,i,i,nt,Superoxide pick=i;DHE fluor count=i
CCCC12CN3CCN(CC(C3)C1=NNC(=O)c1ccncc1)C2,nt,nt,nt,nt,nt,i,nt,
C(=NNC1=NCCCCC1)c1c[nH]c2ccccc12,nt,nt,nt,nt,nt,i,nt,
CCOC(=O)C(c1c(O)c2ccccc2oc1=O)c1c(O)c2ccccc2oc1=O,nt,nt,nt,i,i,nt,nt,
CCCCC(=NO)c1c(C)[nH]c2ccccc12,nt,nt,nt,nt,nt,i,nt,
CC(=O)O[C@H]1CCC2C3CC[C@H]4[C@@H](O)[C@H](O)CC[C@]4(C)C3CC[C@@]21C (stereo not given in full),nt,nt,nt,i,i,i,nt,Superoxide pick=i;DHE fluor count=i
C[C@]12CCC(=O)C[C@H]1CC[C@@H]1[C@@H]2CC[C@]2(C)C(=O)CC[C@@H]12,nt,60.0,i,i,i,i,nt,Superoxide pick=i;DHE fluor count=i
Oc1ccc2c3c1O[C@@H]1[C@@H](O)CC[C@@]4(O)[C@@H](C2)N(CC2CCC2)CC[C@]314,nt,nt,nt,nt,i,nt,nt,
CC(=O)O[C@@H]1CC[C@]2(C)C3CC[C@@]4(C)C(C[C@@H](O)[C@@H]4O)C3[C@@H](OC(C)=O)C[C@H]2C1 (stereo not given in full),nt,i,i,i,i,i,nt,Superoxide pick=i;DHE fluor count=i
C[C@]1(O)CCC2C3CC[C@@H]4CC(=O)CC[C@]4(C)C3CC[C@@]21C (stereo not given in full),nt,61.3,i,i,i,nt,nt,Superoxide pick=i;DHE fluor count=i
CCC(=NCCN1CCOCC1)c1c(O)n(-c2ccccc2C)c(=O)[nH]c1=O,i,i,i,i,i,i,nt,
CC(CC(c1ccccc1)c1c(O)c2ccccc2oc1=O)=NNC(N)=S (stereo not given),nt,nt,nt,nt,nt,i,nt,
CCC(=O)O[C@H]1CC[C@H]2[C@@H]3CCC4=CC(=O)CC[C@]4(C)[C@H]3CC[C@]12C,nt,nt,nt,i,i,i,nt,
CC(Cc1ccccc1)NC(=O)/C=C/C(=O)O (stereo not given),i,i,7.3,i,i,i,i,
O=c1oc2ccccc2c(O)c1C(c1ccccn1)c1c(O)c2ccccc2oc1=O,i,i,8.0,i,i,nt,i,
CCCCC(=O)N/N=C/c1c(O)n(Cc2ccco2)c(=O)[nH]c1=O,i,i,i,i,i,i,nt,
CCOC(=O)C(CCCN(CC)CC)=NO,nt,nt,nt,nt,nt,i,nt,
CCN(CC)c1ccc(C=Nc2sc3c(c2C#N)C2CCN3CC2)c(O)c1,nt,nt,nt,nt,nt,i,nt,
C[C@]12CC[C@H](O)C[C@@H]1CC[C@H]1[C@H]3CCC(=O)[C@@]3(C)CC[C@@H]12,nt,nt,nt,i,i,nt,nt,
O=C(N/N=C/c1c(O)n(Cc2ccco2)c(=O)[nH]c1=O)c1ccccc1O,i,i,8.0,i,i,i,i,
c1ccc(P(c2ccccc2)c2ccccn2)cc1,i,i,5.8,i,i,i,i,
